The series is described as follows: Toxicity liver stage against HepG2, at 10uM. It counts as cell-based. Also noted: test concentration 10 uM, cell line HepG2-A16-CD81EGFP. The settings on record: human, HepG2-A16-CD81EGFP cells; read-out: INHIBITION
The essentials: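 Uninfected HepG2-A16-CD81EGFP cells, 3 × 10^3 per well, 1536-well, plated on prespotted compound at 10 μM final, parasite-free screening media added to match infected plates; puromycin 10 μM positive, DMSO 0.5% negative; run in parallel with 48 h PbLuc assay at 37 °C, 5% CO2; viability by CellTiter-Glo luminescence, normalized to controls.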
Turning to `C/C(NC(=O)c1ccccn1)=C1\C(=O)C[C@@H]2[C@H]1C2(C)C`, the cytotoxicity at 10 µM came to 7.66%. Next, `COc1cccc2ccn(CC(=O)NCCC(C)C)c12`: -43.3%. In the case of `COc1ccc(CNC(=O)CCCc2nnc3ccc(OC)nn23)cc1`, the cytotoxicity at 10 µM was -5.36%.

Take `Cc1cc(C)nc(NC(=O)NCCCSc2nncn2C)n1`: the cytotoxicity at 10 µM amounted to 1.74%. Regarding `O=c1[nH]c2c(-c3ccccn3)nsc2c(=O)n1C1CCCCC1`, the cytotoxicity at 10 µM is -11.5%. Consider `Cc1n[nH]c2c1C(c1ccc3c(c1)OCO3)SCC(=O)N2` (centres undefined), for which the cytotoxicity at 10 µM is 3.46%. Next, `Cc1nn(S(=O)(=O)c2ccc(Cl)cc2)c(C)c1C`: 15.1%; `COCCN(Cc1ccoc1)C(=O)c1c(F)cccc1Cl`: -0.11%.

Turning to `Cc1oc(-c2nc(C#N)c(N(C)C)o2)cc1S(=O)(=O)N1CCCC1`, the cytotoxicity at 10 µM is -8.87%. As for `CC(C)C(=O)Nc1cccc(C(=O)Nc2ccccn2)c1`, the cytotoxicity at 10 µM is -2.37%. Next, `Cc1ccnc(NC(=O)CCc2cnn(C)c2C)c1`: 0.107%; `CCS(=O)(=O)Nc1cnn(Cc2cccc(F)c2)c1`: -1%; `CCn1c(SCC(=O)O)nnc1C(C)NC(=O)c1ccc(Cl)cc1` (centres undefined): 3.52%.

Consider `CCOC(=O)C1CCN(c2cc(C(=O)N3CCCCC3)nc(C)n2)CC1`, for which the cytotoxicity at 10 µM was -4.17%. Turning to `O=C(O)c1ccnc2c(Br)cccc12`, the cytotoxicity at 10 µM is 8.02%. For the compound `O=C(O)[C@H]1CN(Cc2ccccc2)C[C@@H]1C(=O)c1ccccc1`, the cytotoxicity at 10 µM turned out to be 5.76%.

Consider `CCCn1ncc(C(=O)NC(C)c2c(C)nn(CC)c2C)c1C` (centres undefined), for which the cytotoxicity at 10 µM was determined as 9.91%.

With `CNc1cnc(CC2COCCN(Cc3ccccc3)C2)cn1` (centres undefined), the cytotoxicity at 10 µM came out at 10.9%. Take `O=S(=O)(c1ccccc1)N1CCOCC(Cc2cccnc2)C1` (centres undefined): the cytotoxicity at 10 µM was determined as 0.812%. Next, `Cc1cc(C(=O)N2CCC(O)(Cn3c(C)cc4ccncc43)CC2)on1`: 9.55%; `Cc1cc(C)n(CC(=O)N2CCCC2c2cc3cccnc3[nH]2)n1` (centres undefined): 3.94%. Take `COc1ccccc1C(=O)N1C[C@@H]2CCCCN(CC(N)=O)[C@@H]2C1`: the cytotoxicity at 10 µM was -4.43%. On to `COc1ccc(CC2CN(C(=O)c3coc(C)n3)CCO2)cc1` (centres undefined), for which the cytotoxicity at 10 µM amounted to 3.8%. Next, `Cc1nccnc1CCC1COCCN1C(=O)CCc1c(C)noc1C` (centres undefined): 5.7%; `NCc1cnn(-c2ccccc2C(=O)N2CCCC(C(N)=O)C2)c1` (centres undefined): 1.2%; `CC(C)NC(=O)NCc1nnc2n1C(C(=O)N(C)C)CC2` (centres undefined): 5.45%. Next, `O=c1[nH]c2ncccc2n1C1CCCC1`: 10.6%. `O=C(CN1CCCCC1)Nc1cc(C(F)(F)F)ccc1-n1cccc1`: the cytotoxicity at 10 µM came to 5.24%. Take `O=C(COc1ccccc1Br)N1CCOc2ccncc21`: the cytotoxicity at 10 µM is 5.13%. Next, `O=c1[nH]c(=O)n(CC(O)c2ccc(F)cc2F)cc1Cl` (centres undefined): 2.64%. Regarding `Cc1cc(NC(=O)N2CCC[C@@H]2CO)nn1-c1cccc(Cl)c1`, the cytotoxicity at 10 µM is -1.08%. For `CC(=O)NC1CCCN(C(=O)CCc2cccnc2)C1` (centres undefined), the cytotoxicity at 10 µM is 19.8%. For the compound `N#Cc1cc(S(N)(=O)=O)ccc1N1CCc2c(Cl)cccc2C1`, the cytotoxicity at 10 µM was 14.7%.

With `COc1ccccc1CC1CCCN(C(=O)c2cn[nH]c2C)C1` (centres undefined), the cytotoxicity at 10 µM came out at 7.61%.

Consider `COC(=O)C1CCCCN1C(=O)c1ccccc1F` (centres undefined), for which the cytotoxicity at 10 µM came out at 8.96%. Turning to `CN(C)C(CNC(=O)c1ccnc(-n2cncn2)c1)c1ccccc1` (centres undefined), the cytotoxicity at 10 µM is -130%.

In the case of `CC(=O)N1CCC(NC(=O)CN2CCCc3c(F)ccc(C)c32)CC1`, the cytotoxicity at 10 µM is -7.68%.

In the case of `NC(=O)c1ccc(NC(=O)c2ccncc2F)cn1`, the cytotoxicity at 10 µM turned out to be 6.48%. Next, `OCCN(Cc1cccnc1)c1cnc2ccccc2n1`: 1.06%; `CCCn1nnnc1CSc1nccn1Cc1ccccn1`: 6.24%. Next, `Cc1cc(I)cnc1NC(=O)C(C)(C)C`: 4.44%; `CCOCCOC(C)C(=O)Nc1ccc2ccn(CCN(C)C)c2c1` (centres undefined): 10.1%. As to `CC(C)(C)Oc1ccc(C(=O)N2CCOCC2c2ncon2)cc1` (centres undefined), the cytotoxicity at 10 µM is -0.968%. Next, `NC(=O)CN(CC1CCOC1)C1CC1` (centres undefined): -14%. Turning to `Cn1ccc2c(C(=O)NCCCS(C)(=O)=O)cccc21`, the cytotoxicity at 10 µM was -0.915%. Consider `O=C(c1ccco1)N(CC(F)(F)F)C1CCCOC1` (centres undefined), for which the cytotoxicity at 10 µM was -19.5%.

Regarding `COc1ccc(F)cc1C[S+]([O-])CC(=O)NCc1ccccc1C` (centres undefined), the cytotoxicity at 10 µM was -0.907%.

Regarding `CS(=O)(=O)c1cccc(C(=O)NCC2Cc3ccccc3O2)c1` (centres undefined), the cytotoxicity at 10 µM was -1.26%. Next, `CN1CCC(NC(=O)CC2CN(Cc3ccccc3)CCO2)CC1` (centres undefined): -22.2%. Next, `Cc1cccc(-c2nc(CN3CCn4c(nnc4C4CC4)C3)no2)c1`: 3.33%; `CCc1noc(CC)c1CNC(=O)Nc1cccc(C(=O)N(C)C)c1`: 16.4%; `Cc1cc(F)ccc1NCC(=O)NCC(F)(F)F`: -2.56%.

On to `COc1ccc(C(N)=O)cc1NCc1noc(-c2ccsc2)n1`, for which the cytotoxicity at 10 µM came out at 3.33%. Next, `CC(C)CNC(=O)c1ccc(NC(=O)NCC2CC2)cc1Cl`: 7.71%; `COc1cc(F)c(C(C)NC(=O)c2cccnc2C)cc1OC` (centres undefined): 38%. Next, `O=C(c1ccc(N2CCCC2)nn1)N1CCCc2cc(F)c(F)cc21`: -16.3%.

`CSCCN(C)Cc1ccc(F)cc1C#N`: the cytotoxicity at 10 µM amounted to 4.81%.

As to `COc1ccnc(N2CCN(Cc3nc(-c4ccoc4)no3)CC2)c1`, the cytotoxicity at 10 µM was -10.9%. Take `CC(C)COCC(NC(=O)Cc1ccn[nH]1)c1ccco1` (centres undefined): the cytotoxicity at 10 µM was -1.53%. For the compound `CC1CN(C(=O)NCCn2ccnc2)CCO1` (centres undefined), the cytotoxicity at 10 µM is -49.5%. Next, `Cc1ncccc1NC(=O)C1=NOC2(CCN(Cc3nccs3)C2)C1` (centres undefined): 2.11%. As for `COc1ccc(-c2cn[nH]c2)cc1CNC1CCCC1`, the cytotoxicity at 10 µM is -45.3%. `COc1cccc(N2CCN(C(=O)C(C)Oc3ccccc3)CC2=O)c1` (centres undefined): the cytotoxicity at 10 µM was -4.73%. Next, `Cc1cc(C(=O)N2CCCC(c3ccc(C(=O)O)cc3)C2)c(C)o1` (centres undefined): 11.8%; `CCCn1nccc1S(=O)(=O)N1CCC2(CCCN(C(C)C)C2=O)C1` (centres undefined): 5.96%.

For `O=C(O)[C@@H]1CN(C2CCCCC2)C[C@H]1C1CC1`, the cytotoxicity at 10 µM is -140%. Next, `CC(C)Nc1cc(N2CCN(Cc3ccccc3)C(CCO)C2)ncn1` (centres undefined): 7.9%; `CN1CCCN(C(=O)c2cnc(Cc3c(Cl)cccc3Cl)nc2O)CC1`: -0.862%; `O=C1O[C@@H]2CN(Cc3ccsc3)C[C@@H]2N1Cc1ccccn1`: 9.77%. Next, `COCCS(=O)(=O)c1ncc(CN(C)C)n1Cc1ccccc1`: 3.19%. Next, `O=C1CCCCCN1CCc1nc(-c2cccnn2)no1`: -1.75%; `CCC(C)N(Cc1sccc1C)C(=O)c1cnc[nH]1` (centres undefined): 5.55%. Take `CCCN1CCN(c2ccc(-c3nc(C)no3)cn2)CC1`: the cytotoxicity at 10 µM turned out to be 8.95%. Next, `CC1CCCN1Cc1ccccc1-c1nc(C(C)(C)C)cc(=O)[nH]1` (centres undefined): 11.4%. Regarding `CC(C)n1ccnc1CN1CCOC(CCc2ccccc2)C1` (centres undefined), the cytotoxicity at 10 µM was -132%.

On to `CCNc1cc(N2CCN(C(=O)c3ccc(OC)cc3)CC2)nc(C)n1`, for which the cytotoxicity at 10 µM was -3.45%. With `C=C(C)COc1cccc(C(=O)NCCCc2nnn[nH]2)c1`, the cytotoxicity at 10 µM was -0.531%. For `CCCc1nc(CNC(=O)Cc2csc(C)n2)cs1`, the cytotoxicity at 10 µM is -10.6%. As for `Cc1noc(C)c1CCC(=O)N1CCN(CCn2cncn2)CC1`, the cytotoxicity at 10 µM turned out to be 5.03%. Next, `Cc1ncsc1CCC(=O)NCc1cc2n(n1)CCN(C(=O)N(C)C)C2`: 15.3%; `CCc1ccc(C(=O)N2CCC(c3nncn3CC)CC2)s1`: -15.4%. For `Cc1nn(C)c(N2CCOCC2)c1CNC1CCC(O)CC1` (centres undefined), the cytotoxicity at 10 µM was -13.2%. Next, `Cc1cc(CN2CCN(CC(O)c3ccc(Cl)cc3)CC2)no1` (centres undefined): -7.06%; `N#Cc1ccc(OCC(O)CN2CCc3cncnc3C2)cc1` (centres undefined): -8.61%. Next, `N#CCc1cccc(C(=O)N2CCN(CC(O)c3ccccc3)CC2)c1` (centres undefined): -10.7%; `Cc1nn(C)cc1C(=O)N1CCCC(n2cncn2)C1` (centres undefined): -3.27%.

On to `Cc1cc(C)n(CC2CN(CCOc3ccccc3F)CCO2)n1` (centres undefined), for which the cytotoxicity at 10 µM is -6.73%. Consider `Cc1cnn(CC2CCCCN2C(=O)CC(F)(F)F)c1` (centres undefined), for which the cytotoxicity at 10 µM was -11.5%.

On to `CC(=O)Nc1nc(C(=O)NCc2ccnc(N3CCCC3)c2)cs1`, for which the cytotoxicity at 10 µM was -1.94%. Regarding `c1csc(-c2noc(CN3CCCCC3Cn3cccn3)n2)c1` (centres undefined), the cytotoxicity at 10 µM is -15.4%. Next, `CC(NC(=O)Nc1ccc(N2CCCC2)nc1)c1nncn1C` (centres undefined): -12.6%.

For the compound `Cc1n[nH]c(C)c1NC(=O)CN1CCCC1c1c(C)nn(C)c1C` (centres undefined), the cytotoxicity at 10 µM was -19.2%.

For `CC(C)c1csc(C2CCCN(C(=O)Cn3ccccc3=O)C2)n1` (centres undefined), the cytotoxicity at 10 µM is -14.4%. Next, `CS(=O)(=O)NCCCN1CCCC1c1ccccc1` (centres undefined): -13.4%. With `Cc1cnn(CC2CCCN2C(=O)c2cc3ccccc3[nH]c2=O)c1` (centres undefined), the cytotoxicity at 10 µM is 2.38%. With `CCn1ncc2c1C(COCC1CC1)N(C(=O)c1ccncn1)CC2` (centres undefined), the cytotoxicity at 10 µM was -147%. Next, `CC(C)NC(=O)c1ccc2c(c1)C1(CCN(C)CC1)C(=O)N2`: -0.201%; `CSc1ccccc1C(=O)N1C[C@@H]2CC[C@H]1CN(C(=O)C1CCC1)C2`: -6.75%. Next, `OC12CCC(CC1)N(Cc1ccc(F)cc1)C2CN1CCOCC1` (centres undefined): 5.29%.

The values above are taken from ChEMBL document CHEMBL4513216, “Probing the Open Global Health Chemical Diversity Library for Multistage-Active Starting Points for Next-Generation Antimalarials” (ACS Infect Dis, 2020).
